Data set [1] in a line: Hydrolytic stability of the compound in aqueous buffer at pH 7.4 after 48 hrs by HPLC analysis. Particulars: pH 7.4, 48 h. Type of data set: physicochemical. A digest of the protocol: (§1)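 Compound added from DMSO stock to 100 mM buffer (phosphate at pH 3 and 7.4, acetate at pH 5), final 3 nmol/mL. Sampled at set times up to 48 h, in triplicate. Parent compound and ciprofloxacin/formylciprofloxacin quantified by isocratic RP-18 HPLC with fluorescence detection (276/442 nm). Half-life given with 95% confidence intervals.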

A short description of data set [2]: Hydrolytic stability of the compound in aqueous buffer assessed as half life at pH 3 after 48 hrs by HPLC analysis. Type of data set: physicochemical. A digest of the protocol: as §1
Data set [3] in a line: Hydrolytic stability of the compound in aqueous buffer assessed as half life at pH 5 after 48 hrs by HPLC analysis. In kind it is physicochemical. A digest of the protocol: as §1
The nature of data set [4]: Metabolic stability in rat plasma assessed as parent compound remaining after 48 hrs by HPLC analysis. Type of data set: ADME, cell-free. Particulars: read-out: Stability. A digest of the protocol:
(§2)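 Compound spiked into rat plasma from DMSO stock, final 3 nmol/mL. 100 µL aliquots taken at set times and precipitated with an equal volume of acetonitrile. Gradient RP-18 HPLC (phosphate pH 2.0/acetonitrile) with fluorescence detection. Six runs: three to 48 h and three extended to 96 h. Result expressed as % parent compound remaining.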

Data set [5] in a line: Metabolic stability in rat plasma assessed as parent compound remaining after 96 hrs by HPLC analysis. Type of data set: ADME, cell-free. Particulars: read-out: Stability. Summed up: as §2
Data set [6] has as its system Mycobacterium tuberculosis. Description: Antimycobacterial activity against Mycobacterium tuberculosis H37Rv ATCC 27294 after 28 days by colony forming unit determination. Type of data set: functional. Particulars: H37Rv ATCC 27294, 672 h. Summed up: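 Compounds added to Sula liquid medium as DMSO solutions (DMSO at most 2%), incubated at 37 °C for 28 days. MIC is the lowest concentration giving visible growth inhibition. Activity was confirmed by CFU counts after subculture onto drug-free Löwenstein-Jensen solid medium.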

The nature of data set [7]: Selectivity index, ratio of IC50 for human HepG2 cells to MIC for Mycobacterium tuberculosis H37Rv ATCC 27294. In kind it is functional.
Data set [8] has as its system Mycobacterium avium. The data set is described as follows: Antimycobacterial activity against Mycobacterium avium CNTC 330/88 after 14 days. In kind it is functional. Particulars: CNTC 330/88, 336 h.
Data set [9] concerns Mycobacterium avium. The data set is described as follows: Antimycobacterial activity against Mycobacterium avium CNTC 330/88 after 21 days. In kind it is functional. Particulars: CNTC 330/88, 504 h.
Data set [10] deals with Mycobacterium kansasii. Description: Antimycobacterial activity against Mycobacterium kansasii CNTC My 235/80 after 7 days. Particulars: CNTC My 235/80, 168 h. Type of data set: functional.
Data set [11] relates to Mycobacterium kansasii. The data set is described as follows: Antimycobacterial activity against Mycobacterium kansasii CNTC My 235/80 after 14 days. Type of data set: functional. Particulars: CNTC My 235/80, 336 h.
For data set [12], the system named is Mycobacterium kansasii. Description: Antimycobacterial activity against Mycobacterium kansasii CNTC My 235/80 after 21 days. Particulars: CNTC My 235/80, 504 h. In kind it is functional.
Data set [13] relates to Mycobacterium kansasii. Description: Antimycobacterial activity against Mycobacterium kansasii CNTC 6509/96 after 7 days. In kind it is functional. Particulars: CNTC 6509/96, 168 h.
The test system of data set [14] is Mycobacterium kansasii. Description: Antimycobacterial activity against Mycobacterium kansasii CNTC 6509/96 after 14 days. In kind it is functional. Particulars: CNTC 6509/96, 336 h.
Data set [15] deals with Mycobacterium kansasii. The data set is described as follows: Antimycobacterial activity against Mycobacterium kansasii CNTC 6509/96 after 21 days. Type of data set: functional. Particulars: CNTC 6509/96, 504 h.
The next data set has as its system HepG2. The data set is described as follows: Cytotoxicity against human HepG2 cells measured after overnight incubation by MTT assay. Type of data set: cell-based. Summed up: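 HepG2 cells in phenol-red-free RPMI-1640 with 10% FCS, 2 mM L-glutamine and gentamycin, seeded at 5 × 10³ per well. After 24 h at 37 °C, cells were exposed overnight to compound in serum-free medium. MTT (2 mg/mL) for 4 h, formazan dissolved in DMSO, read as OD540 minus OD620. % cytotoxicity versus untreated controls; IC50 taken from dose-response curves. Two independent experiments, 4–8 parallel measurements.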
Background: Tetrazolium assays rely on reduction of a dye to a coloured formazan, in cell work by metabolically active cells.

Another data set has as its system PBMC. The data set is described as follows: Cytotoxicity against human PBMC measured after overnight incubation by MTT assay. Type of data set: cell-based. A digest of the protocol: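 Freshly prepared human PBMC in phenol-red-free RPMI-1640 with 10% FCS, 2 mM L-glutamine and gentamycin, 2.0 × 10⁵ cells per well. After 24 h at 37 °C, overnight compound exposure in serum-free medium. MTT for 4 h, formazan in DMSO, OD540 minus OD620. % cytotoxicity versus controls; IC50 from dose-response curves. Two independent experiments.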

For a further data set, the system named is SH-SY5Y. The data set is described as follows: Cytotoxicity against human SH-SY5Y cells measured after overnight incubation by MTT assay. In kind it is cell-based. Summed up:
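SH-SY5Y neuroblastoma cells in phenol-red-free DMEM with 10% FCS, 2 mM L-glutamine, gentamycin and 1% NEAA, 7.5 × 10³ per well. After 24 h at 37 °C, overnight compound exposure in serum-free medium. MTT readout (OD540 minus OD620) against untreated controls; IC50 from dose-response curves. Two independent experiments.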

≈ marks a conversion by molar mass, not a printed value. Some results are limits rather than exact numbers.

The half-life is the time in which the quantity being followed falls by half. One may read the MIC as the least concentration at which growth counts as inhibited. A low value points to inhibition by little substance. In general, IC50 refers to the concentration at which inhibition is half-maximal. A lower IC50 goes with higher potency.

As for `O=C(N/N=C/N1CCN(c2cc3c(cc2F)c(=O)c(C(=O)O)cn3C2CC2)CC1)c1ccc(F)cc1`, the Stability result in [1] is recorded as “Stable”. For the same molecule, the half-life was 2.9 h in data set [2] and 11.8 h in [3]. The remaining at 48 h in [4] turned out to be 87%. Further, the remaining at 96 h in [5] came out at 82%. Moreover, the minimum inhibitory concentration (MIC) in [6] is 1 µg/mL (≈ 2.02 µM); against Mycobacterium avium [8], 62.5 µM (≈ 31 µg/mL); in the data set with Mycobacterium avium [9] it was 125 µM (≈ 61.9 µg/mL); with Mycobacterium kansasii [10], 4 µM (≈ 1.98 µg/mL); against Mycobacterium kansasii [11], 4 µM (≈ 1.98 µg/mL); in the data set on Mycobacterium kansasii [12], 8 µM (≈ 3.96 µg/mL). The minimal inhibitory concentration (MIC) is 8 µM (≈ 3.96 µg/mL) against Mycobacterium kansasii [13], 8 µM (≈ 3.96 µg/mL) against Mycobacterium kansasii [14] and 16 µM (≈ 7.93 µg/mL) against Mycobacterium kansasii [15]. For the same molecule, the “Selectivity Index” value in [7] was found to be 634.29. The 50% inhibitory concentration (IC50) is above 1280 µM in the data set with HepG2 and above 763 µM with PBMC.

For `CCn1cc(C(=O)O)c(=O)c2cc(F)c(N3CCNCC3)cc21` [NORFLOXACIN], the MIC in [6] is 5 µg/mL (≈ 15.7 µM); against Mycobacterium avium [8] it was 125 µM (≈ 39.9 µg/mL); in the data set with Mycobacterium avium [9], 250 µM (≈ 79.8 µg/mL); with Mycobacterium kansasii [10], 8 µM (≈ 2.55 µg/mL); with Mycobacterium kansasii [11] it was 16 µM (≈ 5.11 µg/mL); with Mycobacterium kansasii [12], 16 µM (≈ 5.11 µg/mL). Also, the MIC stood at 2 µM (≈ 0.639 µg/mL) in the data set on Mycobacterium kansasii [13], 8 µM (≈ 2.55 µg/mL) against Mycobacterium kansasii [14] and 8 µM (≈ 2.55 µg/mL) in the data set on Mycobacterium kansasii [15]. The “Selectivity Index” value in data set [7] worked out at 31.85. Further, the half-maximal inhibitory concentration (IC50) in the data set with HepG2, in the data set on PBMC and in the data set with SH-SY5Y was above 500 µM throughout.

Source of the values: ChEMBL document CHEMBL1828506, “New fluorine-containing hydrazones active against MDR-tuberculosis” (Eur J Med Chem, 2011).
